Data taken from ChEMBL document CHEMBL1629657, “In vitro antimicrobial activity of a new cephalosporin, ceftaroline, and determination of quality control ranges for MIC testing” (2009).
≈ marks a conversion by molar mass, not a printed value.

Columns and labels:
Format in all cases: functional
Haemophilus influenzae [1] = experiment: Antimicrobial activity against beta-lactamase-negative ampicillin resistant Haemophilus influenzae by broth microdilution method
How it was run: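 CLSI broth microdilution in Haemophilus test medium (cation-adjusted Mueller-Hinton base) against clinical H. influenzae isolates of the stated phenotype. Ceftaroline was compared with ceftriaxone, levofloxacin and imipenem. Activity was expressed as MICs (MIC90 in μg/ml).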

Staphylococcus aureus [2] = experiment: Antimicrobial activity against methicillin-resistant Staphylococcus aureus by broth microdilution method
How it was run: (§1)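 Isolates of the stated resistance phenotype were tested by CLSI broth microdilution in unsupplemented cation-adjusted Mueller-Hinton broth. Ceftaroline was compared with ceftriaxone, levofloxacin and imipenem. Activity was expressed as MICs (MIC90 in μg/ml).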

Staphylococcus aureus [3] = experiment: Antimicrobial activity against vancomycin-resistant Staphylococcus aureus by broth microdilution method; how it was run: as §1
Escherichia coli = experiment: Antimicrobial activity against ESBL-negative Escherichia coli by broth microdilution method
How it was run: (§2)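 Clinical isolates were tested by CLSI broth microdilution in unsupplemented cation-adjusted Mueller-Hinton broth. The read-out was the MIC, reported as MIC90 (μg/ml) per species or phenotypic group. Ceftriaxone, levofloxacin and imipenem were run in parallel as comparators.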

Streptococcus pyogenes [4] = experiment: Antimicrobial activity against macrolide-susceptible Streptococcus pyogenes by broth microdilution method
How it was run: (§3)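 CLSI broth microdilution in cation-adjusted Mueller-Hinton broth with 3% lysed horse blood, against streptococcal clinical isolates of the stated phenotype. Ceftaroline was compared with ceftriaxone, levofloxacin and imipenem. Activity was expressed as MICs (MIC90 in μg/ml).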

Streptococcus pyogenes [5] = experiment: Antimicrobial activity against macrolide-resistant Streptococcus pyogenes by broth microdilution method; how it was run: as §3
Streptococcus viridans = experiment: Antimicrobial activity against Streptococcus viridans group clinical isolate by broth microdilution method
How it was run: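 Streptococcal isolates were tested by CLSI broth microdilution in cation-adjusted Mueller-Hinton broth supplemented with 3% lysed horse blood. The read-out was the MIC, with MIC90 (μg/ml) reported per group. Ceftriaxone, levofloxacin and imipenem served as comparators.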

Enterococcus faecalis = experiment: Antimicrobial activity against vancomycin-susceptible Enterococcus faecalis by broth microdilution method; how it was run: as §2
Enterobacter cloacae = experiment: Antimicrobial activity against ESBL-negative Enterobacter cloacae by broth microdilution method; how it was run: as §2
Proteus mirabilis = experiment: Antimicrobial activity against Proteus mirabilis by broth microdilution method; how it was run: as §2
Providencia stuartii = experiment: Antimicrobial activity against Proteus stuartii by broth microdilution method; how it was run: as §2
Providencia rettgeri = experiment: Antimicrobial activity against Proteus rettgeri by broth microdilution method; how it was run: as §2
Haemophilus influenzae [6] = experiment: Antimicrobial activity against beta-lactamase-positive Haemophilus influenzae by broth microdilution method
How it was run: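 H. influenzae isolates were tested by CLSI broth microdilution using Haemophilus test medium. The MIC was read and MIC90 (μg/ml) reported for the group. Ceftriaxone, levofloxacin and imipenem served as comparators.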

Klebsiella pneumoniae [7] = experiment: Antimicrobial activity against ESBL-positive Klebsiella pneumoniae by broth microdilution method; how it was run: as §2
Serratia marcescens = experiment: Antimicrobial activity against Serratia marcescens by broth microdilution method; how it was run: as §2
Klebsiella pneumoniae [8] = experiment: Antimicrobial activity against ESBL-negative Klebsiella pneumoniae by broth microdilution method; how it was run: as §2
Staphylococcus aureus [9] = experiment: Antimicrobial activity against methicillin-susceptible Staphylococcus aureus by broth microdilution method; how it was run: as §2
Moraxella catarrhalis = experiment: Antimicrobial activity against Moraxella catarrhalis by broth microdilution method; how it was run: as §2
[10] = fT>MIC Enterobacteriaceae infected mouse model for 1-log kill
Corynebacterium jeikeium = experiment: Antimicrobial activity against Corynebacterium jeikeium by broth microdilution method; how it was run: as §2
Klebsiella aerogenes = experiment: Antimicrobial activity against ESBL-negative Enterobacter aerogenes by broth microdilution method; how it was run: as §2

CCO/N=C(\C(=O)N[C@@H]1C(=O)N2C(C(=O)[O-])=C(Sc3nc(-c4cc[n+](C)cc4)cs3)CS[C@H]12)c1nsc(NP(=O)(O)O)n1 [CEFTAROLINE FOSAMIL]
MIC50 (Haemophilus influenzae [1]): 0.12 µg/mL (≈ 0.175 µM)
MIC90 (Haemophilus influenzae [1]): 0.25 µg/mL (≈ 0.365 µM)
MIC (Staphylococcus aureus [2]): 0.5 µg/mL (≈ 0.73 µM)
MIC50 (Staphylococcus aureus [2]): 0.5 µg/mL (≈ 0.73 µM)
MIC90 (Staphylococcus aureus [2]): 1 µg/mL (≈ 1.46 µM)
MIC (Staphylococcus aureus [3]): 0.5 µg/mL (≈ 0.73 µM)
MIC50 (Escherichia coli): 0.06 µg/mL (≈ 0.0876 µM)
MIC90 (Escherichia coli): 1 µg/mL (≈ 1.46 µM)
MIC (Streptococcus pyogenes [4]): 0.015 µg/mL (≈ 0.0219 µM)
MIC50 (Streptococcus pyogenes [4]): 0.015 µg/mL (≈ 0.0219 µM)
MIC90 (Streptococcus pyogenes [4]): 0.015 µg/mL (≈ 0.0219 µM)
MIC (Streptococcus pyogenes [5]): 0.015 µg/mL (≈ 0.0219 µM)
MIC50 (Streptococcus pyogenes [5]): 0.015 µg/mL (≈ 0.0219 µM)
MIC90 (Streptococcus pyogenes [5]): 0.015 µg/mL (≈ 0.0219 µM)
MIC (Streptococcus viridans): 0.015 µg/mL (≈ 0.0219 µM)
MIC50 (Streptococcus viridans): 0.015 µg/mL (≈ 0.0219 µM)
MIC90 (Streptococcus viridans): 0.12 µg/mL (≈ 0.175 µM)
MIC (Enterococcus faecalis): 1 µg/mL (≈ 1.46 µM)
MIC50 (Enterococcus faecalis): 1 µg/mL (≈ 1.46 µM)
MIC90 (Enterococcus faecalis): 4 µg/mL (≈ 5.84 µM)
MIC50 (Enterobacter cloacae): 0.12 µg/mL (≈ 0.175 µM)
MIC90 (Enterobacter cloacae): 0.5 µg/mL (≈ 0.73 µM)
MIC50 (Proteus mirabilis): 0.06 µg/mL (≈ 0.0876 µM)
MIC90 (Proteus mirabilis): 4 µg/mL (≈ 5.84 µM)
MIC50 (Providencia stuartii): 1 µg/mL (≈ 1.46 µM)
MIC90 (Providencia stuartii): 4 µg/mL (≈ 5.84 µM)
MIC50 (Providencia rettgeri): 1 µg/mL (≈ 1.46 µM)
MIC90 (Providencia rettgeri): 4 µg/mL (≈ 5.84 µM)
MIC (Haemophilus influenzae [6]): 0.015 µg/mL (≈ 0.0219 µM)
MIC50 (Haemophilus influenzae [6]): 0.015 µg/mL (≈ 0.0219 µM)
MIC90 (Haemophilus influenzae [6]): 0.06 µg/mL (≈ 0.0876 µM)
MIC50 (Klebsiella pneumoniae [7]): 32 µg/mL (≈ 46.7 µM)
MIC90 (Klebsiella pneumoniae [7]): > 32 µg/mL
MIC (Serratia marcescens): 0.5 µg/mL (≈ 0.73 µM)
MIC50 (Serratia marcescens): 0.5 µg/mL (≈ 0.73 µM)
MIC90 (Serratia marcescens): 8 µg/mL (≈ 11.7 µM)
MIC50 (Klebsiella pneumoniae [8]): 0.06 µg/mL (≈ 0.0876 µM)
MIC90 (Klebsiella pneumoniae [8]): 0.25 µg/mL (≈ 0.365 µM)
MIC (Staphylococcus aureus [9]): 0.25 µg/mL (≈ 0.365 µM)
MIC50 (Staphylococcus aureus [9]): 0.25 µg/mL (≈ 0.365 µM)
MIC90 (Staphylococcus aureus [9]): 0.25 µg/mL (≈ 0.365 µM)
MIC50 (Moraxella catarrhalis): 0.12 µg/mL (≈ 0.175 µM)
MIC90 (Moraxella catarrhalis): 0.25 µg/mL (≈ 0.365 µM)
fT>MIC [10]: 41%
MIC50 (Corynebacterium jeikeium): > 32 µg/mL
MIC90 (Corynebacterium jeikeium): > 32 µg/mL
MIC50 (Klebsiella aerogenes): 0.12 µg/mL (≈ 0.175 µM)
MIC90 (Klebsiella aerogenes): > 32 µg/mL
